Converted amounts (≈) assume the structure as drawn. The source made the active and inactive calls. The calls are words filed in the database; no cut-off is given here.
What was measured:
Leishmania infantum [1] = experiment: Antileishmanial activity against Leishmania infantum promastigotes; format: functional, organism-based
Trypanosoma cruzi [2] = experiment: Antitrypanosomal activity against of Trypanosoma cruzi epimastigotes; format: functional, organism-based
[3] = Selectivity index, ratio of CC50 for mouse J774.1 cells to IC50 for Leishmania infantum amastigotes; format: toxicity; conditions: read-out: Ratio CC50/IC50
Summary of the method: (§1)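 Cytotoxicity (CC50) was measured on murine J774.1A macrophages. Selectivity index is CC50 divided by parasite IC50 (promastigote, epimastigote or axenic amastigote). Values are the mean of three independent experiments.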

[4] = Selectivity index, ratio of CC50 for mouse J774.1 cells to IC50 for Leishmania infantum promastigotes; format: toxicity; conditions: read-out: Ratio CC50/IC50; summary of the method: as §1
Leishmania infantum [5] = experiment: Antileishmanial activity against Leishmania infantum axenic amastigotes; format: functional, organism-based
[6] = Cytotoxicity against mouse J774.1 cells; format: toxicity, cell-based; summary of the method: as §1
[7] = Solubility of the compound by UV-Vis spectroscopy; format: physicochemical
Summary of the method: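 Solubility in μM was determined by UV-Vis spectroscopy.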

Trypanosoma cruzi [8] = experiment: Antitrypanosomal activity against of Trypanosoma cruzi epimastigotes at 25 uM; format: functional
[9] = Selectivity index, ratio of CC50 for mouse J774.1 cells to IC50 for Trypanosoma cruzi epimastigotes; format: toxicity; conditions: read-out: Ratio CC50/IC50; summary of the method: as §1
Trypanosoma cruzi [10] = experiment: Antitrypanosomal activity against of Trypanosoma cruzi epimastigotes assessed as increase in IC50 in presence of FA; format: functional
Trypanosoma cruzi [11] = experiment: Antitrypanosomal activity against of Trypanosoma cruzi epimastigotes in presence of FA; format: functional, organism-based
Leishmania infantum [12] = experiment: Antileishmanial activity against Leishmania infantum promastigotes in presence of FA; format: functional, organism-based
Leishmania infantum [13] = experiment: Antileishmanial activity against Leishmania infantum promastigotes assessed as increase in IC50 in presence of FA; format: functional
[14] = Mutagenicity in Salmonella typhimurium TA98 assessed as number of revertant colonies at 100 uM by Ames test (reference value: 4); format: toxicity; conditions: salmonella enterica subsp. enterica […]
Summary of the method: (§2)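 Ames reverse-mutation assay in Salmonella typhimurium TA 98. Revertant colonies were counted at five escalating dose levels alongside a zero-dose (spontaneous revertant) negative control and a 4-nitro-o-phenylenediamine positive control. A compound was called mutagenic when revertants exceeded twice the negative control at two consecutive dose levels.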

Leishmania infantum [15] = experiment: Antileishmanial activity against Leishmania infantum promastigotes assessed as decrease in IC50 in presence of iron(III); format: functional, organism-based
Summary of the method: (§3)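 Parasite proliferation was run in the presence of copper(II), iron(III) or zinc(II) salts, each at 1 μM.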

Trypanosoma cruzi [16] = experiment: Induction of ROS production in Trypanosoma cruzi epimastigotes in presence of Fe3+; format: functional, organism-based
Summary of the method: (§4)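 Oxidative stress in parasite cultures was read fluorometrically with the 2,7-dichlorodihydrofluorescein diacetate (DCFH-DA) probe against a negative-control culture, and was also run with metal cations present.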

Trypanosoma cruzi [17] = experiment: […] activity against Trypanosoma cruzi epimastigotes assessed as change in parasites in presence of iron(III); format: functional, organism-based; summary of the method: as §3
Leishmania infantum [18] = experiment: Induction of ROS production in Leishmania infantum promastigotes in presence of Cu2+; format: functional, organism-based; summary of the method: as §4
Trypanosoma cruzi [19] = experiment: Induction of ROS production in Trypanosoma cruzi epimastigotes in presence of Cu2+; format: functional, organism-based; summary of the method: as §4
Trypanosoma cruzi [20] = experiment: Induction of ROS production in Trypanosoma cruzi epimastigotes in presence of Zn2+; format: functional, organism-based; summary of the method: as §4
[21] = Mutagenicity in Salmonella typhimurium TA98 assessed as number of revertant colonies at 1000 uM by Ames test (reference value: 4); format: toxicity; conditions: salmonella enterica subsp. enterica […]; summary of the method: as §2
Leishmania infantum [22] = experiment: Antileishmanial activity against Leishmania infantum promastigotes assessed as decrease in IC50 in presence of zinc(II); format: functional, organism-based; summary of the method: as §3
[23] = Mutagenicity in Salmonella typhimurium TA98 assessed as number of revertant colonies at 9000 uM by Ames test (reference value: 4); format: toxicity; conditions: salmonella enterica subsp. enterica […]; summary of the method: as §2
Leishmania infantum [24] = experiment: Antileishmanial activity against Leishmania infantum promastigotes assessed as decrease in IC50 in presence of copper(II); format: functional, organism-based; summary of the method: as §3
Leishmania infantum [25] = experiment: Induction of ROS production in Leishmania infantum promastigotes in presence of Fe3+; format: functional, organism-based; summary of the method: as §4
[26] = Mutagenicity in Salmonella typhimurium TA98 assessed as number of revertant colonies at 3000 uM by Ames test (reference value: 4); format: toxicity; conditions: salmonella enterica subsp. enterica […]; summary of the method: as §2
[27] = Mutagenicity in Salmonella typhimurium TA98 assessed as number of revertant colonies at 300 uM by Ames test (reference value: 4); format: toxicity; conditions: salmonella enterica subsp. enterica […]; summary of the method: as §2
Trypanosoma cruzi [28] = experiment: […] activity against Trypanosoma cruzi epimastigotes assessed as change in parasites in presence of copper(II); format: functional, organism-based; summary of the method: as §3
Leishmania infantum [29] = experiment: Induction of ROS production in Leishmania infantum promastigotes in presence of Zn2+; format: functional, organism-based; summary of the method: as §4
Trypanosoma cruzi [30] = experiment: […] activity against Trypanosoma cruzi epimastigotes assessed as change in parasites in presence of zinc(II); format: functional, organism-based; summary of the method: as §3
Trypanosoma cruzi [31] = experiment: Induction of ROS production in Trypanosoma cruzi epimastigotes by DCFH-DA staining based flow cytometry analysis; format: functional, organism-based; summary of the method: as §4
Leishmania infantum [32] = experiment: Induction of NO production in Leishmania infantum promastigotes by Griess method; format: functional, organism-based
Summary of the method: (§5)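 NO production in parasite cultures was measured at three test concentrations, either 25, 50 and 100 μM or 1, 5 and 10 μM depending on the compound.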

Trypanosoma cruzi [33] = experiment: Induction of NO production in Trypanosoma cruzi epimastigotes by Griess method; format: functional, organism-based; summary of the method: as §5
Leishmania infantum [34] = experiment: Induction of ROS production in Leishmania infantum promastigotes by DCFH-DA staining based flow cytometry analysis; format: functional, organism-based; summary of the method: as §4

## O=c1[nH]c(-c2cccc(Br)c2)nc2ccccc12
Leishmania infantum [1]
  IC50: > 25 µM
Trypanosoma cruzi [2]
  IC50: > 25 µM

## CCCCCCCCCCCCCCCCOP(=O)([O-])OCC[N+](C)(C)C [MILTEFOSINE]
[3]
  selectivity ratio: 10.1
Leishmania infantum [1]
  IC50: 10.1 µM
[4]
  selectivity ratio: 8.9
Leishmania infantum [5]
  IC50: 8.69 µM
[6]
  CC50: 89.2 µM

## O=[N+]([O-])c1ccc(/C=N/N=c2\[nH]c(-c3ccc(Br)cc3)nc3ccccc23)o1
[7]
  solubility: 2.67 µM (≈ 1.17 µg/mL)
Leishmania infantum [1]
  IC50: > 25 µM
Trypanosoma cruzi [2]
  IC50: > 25 µM

## NNc1nc(-c2cccc(Cl)c2)nc2ccccc12
Leishmania infantum [1]
  IC50: 4.55 µM
Trypanosoma cruzi [8]
  inhibition at 25 µM: 38%
Trypanosoma cruzi [2]
  IC50: > 25 µM

## CC1CS(=O)(=O)CCN1/N=C/c1ccc([N+](=O)[O-])o1 (configuration not stated) [NIFURTIMOX]
[9]
  selectivity ratio: 36.3

## NNc1nc(-c2ccc(Br)cc2)nc2ccccc12
Trypanosoma cruzi [10]
  Activity: 48%
Trypanosoma cruzi [11]
  IC50: 25.2 µM
Leishmania infantum [12]
  IC50: 2.83 µM
Leishmania infantum [1]
  IC50: 2.13 µM
Trypanosoma cruzi [2]
  IC50: 14.3 µM
Leishmania infantum [13]
  Activity: 33%

## NNc1nc(-c2ccccc2)nc2ccccc12
Leishmania infantum [1]
  IC50: 12.7 µM
Trypanosoma cruzi [8]
  inhibition at 25 µM: 42.7%
Trypanosoma cruzi [2]
  IC50: > 25 µM

## Cc1ccc(-c2nc3ccccc3c(=O)[nH]2)cc1
Leishmania infantum [1]
  IC50: 5.23 µM
Trypanosoma cruzi [2]
  IC50: > 25 µM

## O=[N+]([O-])c1ccc(/C=N/N=c2\[nH]c(-c3ccc(F)cc3)nc3ccccc23)o1
Trypanosoma cruzi [10]
  Activity: 38%
Trypanosoma cruzi [11]
  IC50: 6.54 µM
[14]
  Activity: 2
Leishmania infantum [15]
  Activity: Active
Trypanosoma cruzi [16]
  Activity: Active
Trypanosoma cruzi [17]
  Activity: inactive
Leishmania infantum [18]
  Activity: Active
[3]
  selectivity ratio: 19.6
Trypanosoma cruzi [19]
  Activity: Active
[9]
  selectivity ratio: 16.8
Trypanosoma cruzi [20]
  Activity: Active
[21]
  Activity: 3.5
[7]
  solubility: 5.11 µM (≈ 1.93 µg/mL)
Leishmania infantum [22]
  Activity: Active
[23]
  Activity: 3
Leishmania infantum [24]
  Activity: Active
Leishmania infantum [1]
  IC50: 4.56 µM
[4]
  selectivity ratio: 15.1
Leishmania infantum [5]
  IC50: 3.52 µM
Trypanosoma cruzi [2]
  IC50: 4.08 µM
Leishmania infantum [25]
  Activity: Active
[26]
  Activity: 3
[27]
  Activity: 2.5
[6]
  CC50: 69.1 µM
Trypanosoma cruzi [28]
  Activity: inactive
Leishmania infantum [29]
  Activity: Active
Trypanosoma cruzi [30]
  Activity: inactive
Leishmania infantum [13]
  Activity: 31%

## Fc1ccc(-c2nc3ccccc3/c(=N/N=C/c3ccco3)[nH]2)cc1
Trypanosoma cruzi [10]
  Activity: 37%
Trypanosoma cruzi [11]
  IC50: 33.1 µM
[3]
  selectivity ratio: 10.7
[9]
  selectivity ratio: 5.7
[7]
  solubility: 7.87 µM (≈ 2.62 µg/mL)
Trypanosoma cruzi [31]
  Activity: inactive
Leishmania infantum [1]
  IC50: 9.07 µM
[4]
  selectivity ratio: 13.1
Leishmania infantum [5]
  IC50: 11.1 µM
Trypanosoma cruzi [2]
  IC50: 9.07 µM
Leishmania infantum [32]
  Activity: inactive
Trypanosoma cruzi [33]
  Activity: inactive
[6]
  CC50: 119 µM
Leishmania infantum [34]
  Activity: inactive
Leishmania infantum [13]
  Activity: 41%

## Oc1nc(-c2ccc(F)cc2)nc2ccccc12
Trypanosoma cruzi [10]
  Activity: 47%
Trypanosoma cruzi [11]
  IC50: 33.2 µM
Leishmania infantum [12]
  IC50: 9.78 µM
Leishmania infantum [1]
  IC50: 8.67 µM
Trypanosoma cruzi [2]
  IC50: 22.7 µM
Leishmania infantum [13]
  Activity: 14%

## NNc1nc(-c2cccc(Br)c2)nc2ccccc12
Leishmania infantum [1]
  IC50: 21.1 µM
Trypanosoma cruzi [8]
  inhibition at 25 µM: 21.4%
Trypanosoma cruzi [2]
  IC50: > 25 µM

— ChEMBL document CHEMBL5329191, “Optimization of the 2-arylquinazoline-4(3H)one scaffold for a selective and potent antitrypanosomal agent: modulation of the mechanism of action through chemical functionalization” (RSC Med Chem, 2023)
